TAAR1 ag – agonists of human TAAR1; Q96RJ0; CHO RD-HGA16 TAAR1, Fluo-8 calcium fluorescence; vehicle wells 0%, saturating PEA agonist 100%; activation, % at 3 µM; 360,000 tested, 0.99% active;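 active = activation above the mean activation of all test compounds in the run plus 3 SD, cut at about 38% in these data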
Target sequence (Q96RJ0 whole entry, looked up): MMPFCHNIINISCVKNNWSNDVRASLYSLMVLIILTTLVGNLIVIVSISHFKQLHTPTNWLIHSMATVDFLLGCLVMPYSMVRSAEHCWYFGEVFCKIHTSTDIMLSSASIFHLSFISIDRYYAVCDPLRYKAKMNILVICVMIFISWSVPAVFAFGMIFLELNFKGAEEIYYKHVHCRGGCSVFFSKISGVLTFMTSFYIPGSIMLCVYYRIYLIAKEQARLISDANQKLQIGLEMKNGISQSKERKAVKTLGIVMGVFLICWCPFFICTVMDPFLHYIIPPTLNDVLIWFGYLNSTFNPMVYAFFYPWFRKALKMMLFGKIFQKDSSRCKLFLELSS
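Repeats: no replicates (n 1) | Material: CHO-derived RD-HGA16 cells with stable Gα16 and human TAAR1 | Technique: Kinetic Fluo-8 calcium fluorescence | Schedule: 17-24 h seeding, 75 min 37 °C dye, 30 min RT | Evaluation: % activation from peak over basal fluorescence ratio, DMSO-to-PEA scaled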
GPR7 antagonist – antagonists of human GPR7 (neuropeptides B/W receptor 1); P48145; GPR7-expressing cells, fluorescence antagonist assay; 290,000 tested, 1.1% active; inhibition, % at 4.4 µM; AID 1861; in the data active = inhibition above about 16%, passing the limit was not always enough;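 also: cells stimulated with the agonist NPW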
Target sequence (P48145 whole entry, looked up): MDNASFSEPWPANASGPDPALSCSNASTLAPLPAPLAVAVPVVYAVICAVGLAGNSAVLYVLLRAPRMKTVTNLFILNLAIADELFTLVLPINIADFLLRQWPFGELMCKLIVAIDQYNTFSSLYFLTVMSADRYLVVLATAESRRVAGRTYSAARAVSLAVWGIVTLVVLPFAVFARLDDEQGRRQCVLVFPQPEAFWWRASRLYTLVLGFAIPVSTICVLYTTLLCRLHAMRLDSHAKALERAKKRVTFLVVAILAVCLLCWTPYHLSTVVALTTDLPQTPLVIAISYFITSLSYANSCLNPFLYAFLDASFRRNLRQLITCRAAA
OX1R antag-1 – antagonists of human orexin 1 receptor; O43613; CHO/OX1R cells, Fluo-8 calcium fluorescence, orexin A; inhibition, % at 5 µM; 330,000 tested, 0.43% active;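 active = inhibition above its plate's threshold, mean inhibition of all tested compounds on the plate plus 3 SD, cut at about 37% in these data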
TAAR1 antagonist – human TAAR1 antagonism | Q96RJ0 | CHO RD-HGA16 TAAR1, Fluo-8 calcium fluorescence, antagonist | inhibition, % at 3 µM | 360,000 tested, 1.5% active | AID 624466;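 active = inhibition above a per-plate cutoff, the mean inhibition of test compounds on that plate plus 3 SD, cut at about 49% in these data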
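Test system: hTAAR1-expressing CHO RD-HGA16 cells, Gα16-coupled; Probe or stimulus: EC80 β-phenethylamine stimulus; Compound dosing: single nominal final test compound concentration of 3 µM; Timing: 140 s kinetic read after compound, 140 s after agonist; Signal: Fluo-8 calcium-sensitive fluorescence; Measure: % inhibition of agonist calcium response; Controls: DMSO and EC80 PEA controls.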
CHO parental Ca – counter-screen: ATP calcium response change in parental CHO cells; parental CHO-K1, ATP-induced calcium, Fluo-8 fluorescence; inhibition, % at 5.6 µM; 330,000 tested, 0.63% active;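 active = inhibition above that plate's mean sample inhibition plus 3 SD, cut at about 26% in these data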
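Assay system: untransfected parental CHO cell line. Also added: ATP agonist challenge. Dosing: one dose, 5.6 µM nominal. Measured by: Fluo-8 fluorescence. Read-out: % inhibition. Benchmarks: ATP wells versus no-ATP DMSO wells. Repeats: no replicates.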
OX1R antag-2 – blocks the human orexin 1 receptor; O43613; OX1R-expressing cells, FRET antagonist read-out; inhibition, % at 6.6 µM; 330,000 tested, 1.8% active; AID 485270; in the data active = inhibition mostly above about 38%, no sharp cut-off; inactive = mostly below about 40%
Large screens that a line does not name were inactive; ! = a repeat was not active. Hits are enriched below; roughly 4.6% of the tested compounds scored in any of these assays.

O=C(CCCCCN1C(=O)c2cccc3cccc(c23)C1=O)NCCCO	OX1R antag-2 52.0
OC(CNCCc1ccc(C(F)(F)F)cc1)COc1ccc2ccccc2c1 (stereo unspecified)	CHO parental Ca 48
COc1ccc(-c2noc(COc3ccccc3OC)n2)cc1OC	OX1R antag-2 47
CSc1ccc(S(=O)(=O)NCC(=O)OCCOc2ccccc2)cc1[N+](=O)[O-]	OX1R antag-2 54 (no result: GPR7 antagonist)
COc1ccc(-c2noc(CCCC(=O)NCCc3ccccc3)n2)cc1OC	TAAR1 ag 58
Cc1ccc2nc(/C(C#N)=C\c3cc(C)n(-c4cccc([N+](=O)[O-])c4)c3C)[nH]c2c1	OX1R antag-2 58.7
CC(C)N1C(=O)CC(Nc2cccc3cccc(N)c23)C1=O (stereo unspecified)	none (no result: OX1R antag-1, CHO parental Ca, OX1R antag-2)
Cc1cc(/C=N/n2cnnc2)c(C)n1-c1ccc(OCc2ccc(Cl)cc2)cc1	OX1R antag-1 52, CHO parental Ca 49
Cc1csc(NC(=O)c2cc([N+](=O)[O-])cc([N+](=O)[O-])c2)n1	OX1R antag-2 64
O=C(NCCc1ccccc1)c1ccc(NC(=O)C2CCCCC2)cc1	TAAR1 antagonist 49 (no result: GPR7 antagonist, OX1R antag-1, CHO parental Ca, OX1R antag-2)
Cc1nc(N2CCN(c3ccccn3)CC2)c2c(C)c(C(=O)Nc3c(F)cc(F)cc3Br)sc2n1	TAAR1 antagonist 57
CCOC(=O)c1cc(-c2ccccc2)nn1Cc1cc(C)no1	none (no result: GPR7 antagonist)
CCOC(=O)c1nn(-c2ccc(C)c(C)c2)c(=O)c(C#N)c1C	OX1R antag-2 44
Cc1ccc(-c2csc(NC(=O)Cn3cnc4c3c(=O)n(C)c(=O)n4C)n2)cc1C	none
Cc1ccc(C(C)C)cc1S(=O)(=O)NCc1ccccn1	none
CC(=O)c1cccc(-c2ccnc3c2CC(C(=O)NCc2cccs2)O3)c1 (stereo unspecified)	none (no result: GPR7 antagonist, OX1R antag-1, CHO parental Ca, OX1R antag-2)
O=[N+]([O-])c1ccc(/C=[N+](\[O-])CCO)o1	OX1R antag-2 47
Cc1ccc(Sc2ccc([N+](=O)[O-])cc2[N+](=O)[O-])nc1	none
Cc1ccc(N=Cc2c(O)c3ccccc3oc2=O)c(C)c1	none
CCOc1cc(/C=N/Nc2ncnc(Cl)c2N)ccc1O	none
C=C1CCN(c2ccc(C(=O)O)cc2[N+](=O)[O-])CC1	OX1R antag-2 69.8 (no result: TAAR1 ag, GPR7 antagonist, TAAR1 antagonist)
COc1ccc(NC(=O)C(=O)Nc2cccc3cccnc23)c(OC)c1	none
O=C(CNC(=O)c1ccc([N+](=O)[O-])cc1)c1ccccc1	OX1R antag-2 46.9 (no result: TAAR1 ag, TAAR1 antagonist)
CCOC(=O)C1CCN(C(=O)c2ccc3c(c2)S(=O)(=O)c2ccccc2C3=O)CC1	none
Cc1ccc2nc(NC3=NC4(CCCC4)C4=C(CCCC4=O)N3)oc2c1	none (no result: GPR7 antagonist, OX1R antag-1, CHO parental Ca, OX1R antag-2)
Cc1ccc(-n2ccnc(SCC(=O)NCCc3ccccc3)c2=O)cc1F	TAAR1 ag 37 (no result: GPR7 antagonist)
O=C(CN1C(=O)CSc2ccc(S(=O)(=O)N3CCOCC3)cc21)NCc1ccc(Cl)cc1	OX1R antag-2 48.3
C=CCNc1sc(C(=O)c2ccc(C)cc2)c(N)c1C#N	none
COc1ccc(NC(=O)C(c2ccc(OC)cc2)n2c(=O)c(-c3ccco3)nc3ccccc32)cc1 (stereo unspecified)	none (no result: GPR7 antagonist, OX1R antag-1, CHO parental Ca, OX1R antag-2)
CC(C(=O)NC(C)(C)C)n1c(-c2ccccc2)nc2ccccc21 (stereo unspecified)	none (no result: GPR7 antagonist, OX1R antag-1, CHO parental Ca, OX1R antag-2)
O=C(Nc1cccnc1)Nc1ccc(F)c(Cl)c1	TAAR1 ag 51
Cc1ccc(NC(=O)c2oc3ccc(S(=O)(=O)N4CCOCC4)cc3c2C)c(C)c1	none
CCOC(=O)CSc1nc2c(c(-c3ccc(C)o3)c1C#N)CCCC2	CHO parental Ca 32.8
CC(C)Cc1nnc(NC(=O)CSc2ccccn2)s1	none
COc1ccc(NC(=O)CCC2CCCC2)cc1OC	none
COC(=O)c1cc2c(ccn2-c2ccc(F)cc2)n1CC(C)C	TAAR1 ag 43.6
Cc1noc(C)c1S(=O)(=O)N(CC(=O)NCc1ccc2c(c1)OCO2)c1ccc(C(C)C)cc1	none
CNC(=O)Nc1ccc(S(N)(=O)=O)cc1	none
Cc1ccc(CNC(=S)NC2CCC(C(C)(C)C)CC2)cc1 (stereo unspecified)	none (no result: OX1R antag-1, CHO parental Ca, OX1R antag-2)
O=C(NCc1cccs1)C(NS(=O)(=O)c1cccc2nsnc12)c1ccccc1 (stereo unspecified)	OX1R antag-2 49.2
O=C(c1ccco1)N1CCN(C(=O)N2CCCC2)CC1	none
COc1ccc(NC(=O)c2cc(-c3cc(C)ccc3O)n[nH]2)cc1Cl	OX1R antag-2 71
Brc1ccc(-c2nnc(Cc3ccccc3)o2)cc1	none
Cc1ccc(S(=O)(=O)N(C)c2ccc(OCC(=O)Nc3nc4ccccc4s3)cc2)cc1	OX1R antag-2 57
O=C(CSc1nnc2n1CCCN2)c1ccc([N+](=O)[O-])cc1	OX1R antag-2 51
CC(=O)Nc1ccc(NC(=O)c2ccc(S(=O)(=O)N(C)c3ccccc3)cc2)cc1	none (no result: GPR7 antagonist)
O=C(/C=C/c1cccs1)c1ccc(N2CCOCC2)cc1	OX1R antag-2 65.0
COC(=O)/C(=C\c1ccc([N+](=O)[O-])o1)NC(=O)c1ccccc1	OX1R antag-2 69
COCCNC(=O)Cn1cnc2c(cnn2-c2ccc(OC)cc2)c1=O	none
O=C(NCCN1C(=O)S/C(=C\c2cccnc2)C1=O)C1CC(=O)N(Cc2ccco2)C1 (stereo unspecified)	none
CCc1nc2ccc(C(=O)Nc3cccc(OCC(=O)N(C)C)c3)cn2c1N(C)Cc1ccc(OC)cc1	TAAR1 antagonist 54.2 (no result: GPR7 antagonist, OX1R antag-1, CHO parental Ca, OX1R antag-2)
CCN(CC)c1ccc(NC(=O)Nc2ccccc2)cc1	TAAR1 antagonist 50
CCOc1ccccc1NC(=O)N1CCc2ccccc2C1	TAAR1 ag 41
Cn1ncc2c(O/N=C(\N)c3ccc(C(F)(F)F)cc3)ncnc21	OX1R antag-2 48
Cc1cc(C)cc(NC(=S)/C(=C(\[O-])c2ccc(Cl)cc2Cl)[n+]2ccccc2)c1	GPR7 antagonist 16
